In ChEMBL document CHEMBL1145988, “A conformationally locked analogue of the anti-HIV agent stavudine. An important correlation between pseudorotation and maximum amplitude” (J Med Chem, 2003):

Legend:
[1] = target: Human immunodeficiency virus type 1 reverse transcriptase (Human immunodeficiency virus 1, UniProt Q72547); test: Inhibitory concentration required against Reverse transcriptase (RT)
How it was run: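 Wild-type HIV-1 RT (1.0 μg) extends -47 primer annealed to single-stranded M13mp18 DNA. Run 30 min at 37 °C, then TCA-precipitated, filtered, scintillation counted; duplicate.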

[2] = Effective concentration required to inhibit P24 antigen production in PHA-PBM cells exposed to HIV-1 LAI; format: functional, cell-based; settings: Homo sapiens, PBMC
How it was run: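 PHA-stimulated PBM cells at 1×10^6/mL exposed to 50 TCID50 HIV-1 LAI with 10-fold serial drug dilutions, triplicate. p24 antigen measured by radioimmunoassay after 7 days of culture. EC50 set against p24 in drug-free controls.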

CCRF-CEM [3] = test: Effective concentration required to protect Human T-Lymphocyte (CEM) cells against cytopathogenicity of HIV-2 (ROD); format: functional, cell-based
How it was run: (§1)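 CEM cells at 4.5×10^5 cells/mL infected with 100 CCID50/mL of HIV-1 or HIV-2, then mixed 1:1 with compound dilutions (final 200, 40, 8, 0.32, 0.062 μg/mL) and held at 37 °C. Syncytia counted microscopically after 4–5 days. EC50 is the concentration preventing syncytium formation by 50%.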

CCRF-CEM [4] = test: Effective concentration required to protect activity Human CEM/TK- cells against cytopathogenicity of HIV virus; format: functional, cell-based
MT2 = test: Effective concentration required to protect MT-2 cells against cytopathogenicity of HIV-1 LAI; format: functional, cell-based; settings: Homo sapiens
How it was run: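 MT-2 cells (2×10^3) challenged with 100 TCID50 HIV-1 LAI and cultured with compound. MTT read-out on day 7 gives EC50 for 50% protection; run in duplicate.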

CCRF-CEM [5] = test: Cytostatic concentration required to inhibit Human T-Lymphocyte (CEM) cells proliferation caused by HIV-1 (IIIB); format: functional
How it was run: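 CEM cell proliferation measured; value is concentration inhibiting proliferation by 50%.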

MT4 = test: Effective concentration required to protect MT-4 cells against cytopathogenicity of HIV-1 LAI; format: functional, cell-based; settings: Homo sapiens
How it was run: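 MT-4 cells (3×10^4) exposed to 100 TCID50 HIV-1 LAI and cultured with compound. Viability read by MTT assay on day 5. EC50 taken as 50% protection against cytopathogenicity; duplicate assays.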

CCRF-CEM [6] = test: Effective concentration required to protect Human T-Lymphocyte (CEM) cells against cytopathogenicity of HIV-1 (IIIB); format: functional, cell-based; how it was run: as §1

IC50 [1] [nM]	EC50 [2] [nM]	EC50 (CCRF-CEM [3]) [nM]	EC50 (CCRF-CEM [4]) [nM]	EC50 (MT2) [nM]	EC50 (CCRF-CEM [6]) [nM]	Compound	CC50 (CCRF-CEM [5]) [nM]	EC50 (MT4) [nM]
	60	1450	> 250000	6100	960	Cc1cn([C@H]2C=C[C@]3(CO)C[C@H]23)c(=O)[nH]c1=O	> 250000	6900
650						Cc1cn([C@H]2C=C[C@]3(COP(=O)(O)OP(=O)(O)OP(=O)(O)O)C[C@H]23)c(=O)[nH]c1=O		
	40	400	27000	1800	210	Cc1cn([C@H]2C=C[C@@H](CO)O2)c(=O)[nH]c1=O [STAVUDINE]	93000	710

More lines, now with the values behind:

Compound	IC50 [1] [nM]	EC50 [2] [nM]	EC50 (CCRF-CEM [3]) [nM]	EC50 (CCRF-CEM [4]) [nM]	EC50 (MT2) [nM]	EC50 (CCRF-CEM [6]) [nM]	CC50 (CCRF-CEM [5]) [nM]	EC50 (MT4) [nM]
Cc1cn([C@H]2C=C[C@@H](COP(=O)(O)OP(=O)(O)OP(=O)(O)O)O2)c(=O)[nH]c1=O	80							
Cc1cn([C@H]2C[C@H](N=[N+]=[N-])[C@@H](CO)O2)c(=O)[nH]c1=O [ZIDOVUDINE]					30			20
